Data set [1] is described as follows: folding enthalpy; higher = less favourable; fluorescence melt of hairpins on a sequencing array, two-state fit. The following applies: sodium 0.088 M. In outline:
(§1)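 Cy3 signals were normalised both to pre-quench Cy3 and to control constructs. They came from library hairpins carrying annealed Cy3 and quencher oligos on a sequenced MiSeq flow cell, imaged in 50 mM Na-HEPES pH 8.0, 25 mM NaCl, in 2.5 °C steps up to 60 °C. Bootstrapped two-state fits gave melting temperature and folding enthalpy, and four replicates were combined by inverse variance. Fitted temperatures were then raised by 9.35 °C to match UV melts.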

Data set [2] in a line: melting temperature; fluorescence melt of hairpins on a sequencing array, two-state fit, raised by 9.35 °C to match UV melts. The conditions noted are these: sodium 0.088 M. In outline: as §1

In the array DNA melting data of Ke et al. (doi:10.1101/2024.01.08.574731) one finds folding enthalpy and Tm data, which are given here for 36 sequences.

On to GGTACCGAAAGGTCAACC ((((((....)))..))), for which the folding enthalpy in data set [1] was -15.3 kcal/mol. The Tm in data set [2] amounted to 34.5 °C.
In the same order, the values of GGATTACGAAAGTATTCC (((.(((....))).))) are -32.6 kcal/mol and 44 °C.
In the same order, the values of GGCAAGGGAAACTTTGCC (((((.(....).))))) are -37.7 kcal/mol and 50.1 °C.
For CGAGCGGAAACGCAGTCG ((((((....)))..))) the same measures were -13.6 kcal/mol and 38.1 °C.
GGGCGAGGAAACTCGTCC ((.((((....)))).)): the folding enthalpy in data set [1] was -41.5 kcal/mol. Also, in data set [2], the Tm is 58.2 °C.
In the same order, the values of GGACCCGAAAGGGTTTCC ((((((....)))..))) are -8.05 kcal/mol and 37.1 °C.
Consider GTAATACCGAAAGGTTAC (((..(((....)))))), for which the folding enthalpy in data set [1] is -14.6 kcal/mol. The Tm in data set [2] stood at 31.5 °C.
Take GCTCTACGAAAGTACAGC (((.(((....))).))): the folding enthalpy in data set [1] is -21.5 kcal/mol. Also, the Tm in data set [2] came out at 35.5 °C.
For GGCGGCGAAAGCCAAGCC ((((((....)))..))) the same measures were -25.5 kcal/mol and 63.9 °C.
For GCACCGCGAAAGCCATGC (((..((....))..))) the same measures were -9.79 kcal/mol and 28.6 °C.
In the same order, the values of GATCCATCCTTGGATC ((((((....)))))) are -44.2 kcal/mol and 53.6 °C.
On to GGTTGCGGAAACGCAGTC (..((((....))))..), for which the folding enthalpy in data set [1] was -12.8 kcal/mol. The Tm in data set [2] is 36.1 °C.
In the same order, the values of GCTGCCGAAAGGCGGAGC ((((((....)))..))) are -12.6 kcal/mol and 51.3 °C.
Take GGTTTGCGAAAGCACACC (((.(((....))).))): in data set [1], the folding enthalpy is -28.2 kcal/mol. Besides, in data set [2], the Tm was 51.7 °C.
In the same order, the values of GGTGTAGGAAACTACGTC (..((((....))))..) are -9.53 kcal/mol and 29.8 °C.
Consider GTGATGGGAAACCACCAC (((.(((....))).))), for which the folding enthalpy in data set [1] was -29.7 kcal/mol. In data set [2], the Tm was found to be 42.3 °C.
For GCAATCGGAAACGATTAC (.(((((....))))).) the same measures were -16.1 kcal/mol and 38 °C.
Regarding CTAAGGAAACTTAG (((((....))))), in data set [1], the folding enthalpy was -10.7 kcal/mol. The Tm in data set [2] worked out at 29.8 °C.
For GACCAGGGAAACCTGGCC (.(((((....))))).) the same measures were -15.2 kcal/mol and 45.5 °C.
Turning to GTTTCGGGAAACCGAAAC (((((((....))))))), the folding enthalpy in data set [1] was -40.2 kcal/mol. Also, in data set [2], the Tm was determined as 62.5 °C.
As to GCCATGCGAAAGCAGCGC ((..(((....)))..)), in data set [1], the folding enthalpy is -17.2 kcal/mol. Besides, the Tm in data set [2] turned out to be 47 °C.
For the sequence GATCTCCTAGAGATC ((((((...)))))), in data set [1], the folding enthalpy was -35.1 kcal/mol. Moreover, the Tm in data set [2] was 53 °C.
In the same order, the values of GCCGCCGAAAGGCTTGGC ((((((....)))..))) are -21 kcal/mol and 54.5 °C.
Turning to GCAAGGCGAAAGCCGTGC (((.(((....))).))), in data set [1], the folding enthalpy was -22.8 kcal/mol. Besides, the Tm in data set [2] was 68 °C.
In the same order, the values of GCCATGCGAAAGCATCGC ((.((((....)))).)) are -18.1 kcal/mol and 49.5 °C.
In the same order, the values of GATCGGGAGCCCGATC ((((((....)))))) are -36.5 kcal/mol and 55.5 °C.
Consider GCTGTTCCGAAAGGAAGC (((..(((....)))))), for which the folding enthalpy in data set [1] was -14 kcal/mol. Moreover, the Tm in data set [2] was determined as 35.1 °C.
For GACTTTGGAAACAAAGTC (((((((....))))))) the same measures were -44.5 kcal/mol and 57.8 °C.
For the sequence GATCTAAATATAGATC ((((((....)))))), the folding enthalpy in data set [1] was -25.9 kcal/mol. In addition, in data set [2], the Tm came to 35.7 °C.
Turning to GAACGCACGAAAGTGTTC (((..(((....)))))), the folding enthalpy in data set [1] was -12.8 kcal/mol. For the same sequence, the Tm in data set [2] turned out to be 34.1 °C.
As for GATCACGAAGGTGATC ((((((....)))))), in data set [1], the folding enthalpy was -32.7 kcal/mol. Besides, the Tm in data set [2] was 65.3 °C.
For GATCCCCATTGGGATC ((((((....)))))) the same measures were -37.6 kcal/mol and 59.6 °C.
For GGCAAAGCGAAAGCTGCC (((..(((....)))))) the same measures were -31.3 kcal/mol and 58.5 °C.
In the same order, the values of GATCAGAGTGCTGATC ((((((....)))))) are -31.2 kcal/mol and 50.2 °C.
GAGTGGCGAAAGCCCCTC (((.(((....))).))): the folding enthalpy in data set [1] was -19.9 kcal/mol. For the same sequence, in data set [2], the Tm worked out at 48.3 °C.
For GACCAACCGAAAGGTGTC (((..(((....)))))), the folding enthalpy in data set [1] was -13 kcal/mol. Further, in data set [2], the Tm was 35.5 °C.
